# Tests used:
# Rattus norvegicus [1] = assay: The percent fall in systolic blood pressure at 1.5 / 4 hr after peroral administration of 50 mg/kg in DOCA/saline hypertensive rats at 24 hr; Non significant; format: functional, organism-based; parameters: dose 50 mg/kg; conditions: Artery, at 50 mg/kg
# Rattus norvegicus [2] = assay: Starting systolic blood pressure at dose of 50 mg/kg in rat; format: functional, Artery
# How it was run: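 Mean systolic blood pressure before dosing for each group of four DOCA/saline hypertensive rats given 50 mg/kg orally. It indicates how far hypertension was established.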
# Rattus norvegicus [3] = assay: Percent fall in systolic blood pressure at 1.5 / 4 hr after peroral administration of 50 mg/kg in DOCA/saline hypertensive rats at 6 h; Non significant; format: functional, organism-based; parameters: dose 50 mg/kg; conditions: Artery, at 50 mg/kg
# Rattus norvegicus [4] = assay: The percent fall in systolic blood pressure at 1.5 / 4 hr after peroral administration of 50 mg/kg in DOCA/saline hypertensive rats at 2 hr; Non significant; format: functional, organism-based; parameters: dose 50 mg/kg; conditions: Artery, at 50 mg/kg
# Rattus norvegicus [5] = assay: The percent fall in systolic blood pressure at 1.5 / 4 h after peroral administration of 50 mg/kg in DOCA/saline hypertensive rats at 2 hr; format: functional, Artery; conditions: route oral
# Rattus norvegicus [6] = assay: The percent fall in systolic blood pressure at 1.5 / 4 hr after peroral administration of 40 mg/kg in conscious renal hypertensive rats (RHR).; format: functional, Artery; conditions: route oral
# How it was run: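 Conscious renal hypertensive rats, four per group, dosed orally. Starting systolic pressures were 160–200 mmHg. Percentage fall in systolic pressure was taken at 1.5 and/or 4 h after dosing. Falls under 10% were scored as ±.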
# Rattus norvegicus [7] = assay: The percent fall in systolic blood pressure at 1.5 / 4 hr after peroral administration of 50 mg/kg in DOCA/saline hypertensive rats at 6 hr; format: functional, Artery; conditions: route oral
Structure (SMILES),Fall (Rattus norvegicus [1]),SP (Rattus norvegicus [2]) [mmHg],Fall (Rattus norvegicus [3]),Fall (Rattus norvegicus [4]),Fall (Rattus norvegicus [5]) [%],Activity (Rattus norvegicus [6]),Fall (Rattus norvegicus [7]) [%],SP (Rattus norvegicus [2]; 50 mg/kg) [mmHg]
O=C(NC(=O)c1ccccc1)NC1CCN(CCCc2c[nH]c3ccccc23)CC1,Not significant,191,Not significant,Not significant,,,,
O=C(Nc1cccc(C(F)(F)F)c1)NC1CCN(CCCC(=O)c2ccccc2)CC1,Not significant,177,Not significant,Not significant,,,,
O=C(NC1CCCCC1)NC1CCN(CCc2c[nH]c3ccccc23)CC1,Not significant,176,Not significant,,15,,,
O=C(NC(=O)c1ccccc1)NC1CCN(CCCC(=O)c2c[nH]c3ccccc23)CC1,Not significant,187,Not significant,,16,,,
O=C(NC(=O)c1ccccc1)NC1CCN(CC(O)C2COc3ccccc3O2)CC1 (stereo in doubt; 29) [listing 1 of 2 here],Not significant,,Not significant,Not significant,,,,
O=C(Nc1ccc(Cl)cc1)NC1CCN(CCc2c[nH]c3ccccc23)CC1,,,,,,21,,
O=C(NC(=S)NC1CCN(CC(O)C2COc3ccccc3O2)CC1)c1ccc(Cl)cc1 (centres undefined),Not significant,175,Not significant,Not significant,,,,
O=C(NC(=S)NC1CCN(CCc2c[nH]c3ccccc23)CC1)c1ccccc1,Not significant,200,Not significant,Not significant,,,,
O=C(Nc1ccccc1)NC1CCN(CCCC(=O)c2c[nH]c3ccccc23)CC1,Not significant,187,Not significant,Not significant,,,,
O=C(NC(=O)c1cccs1)NC1CCN(CCCC(=O)c2ccccc2)CC1,Not significant,190,Not significant,,30,,,
COc1ccc(C(=O)NC(=O)NC2CCN(CC(O)COc3ccccc3OC)CC2)cc1 (centres undefined),Not significant,162,Not significant,Not significant,,,,
O=C(Nc1ccccc1C(F)(F)F)NC1CCN(CCc2c[nH]c3ccccc23)CC1,,,,,,<10,,
O=C(CCCN1CCC(NC(=S)NC(=O)c2ccccc2)CC1)c1ccccc1,Not significant,186,,,36,,32,
O=C(Nc1ccc(Cl)cc1)NC1CCN(CC(O)C2COc3ccccc3O2)CC1 (centres undefined),Not significant,178,Not significant,Not significant,,,,
N=C(NC(=O)c1ccccc1)NC1CCN(CCc2c[nH]c3ccccc23)CC1,Not significant,165,Not significant,Not significant,,,,
O=C(Nc1ccccc1)NC1CCN(CC(O)C2COc3ccccc3O2)CC1 (stereo in doubt; 30) [listing 1 of 2 here],Not significant,,Not significant,Not significant,,,,
S=C(Nc1ccccc1)NC1CCN(CCc2c[nH]c3ccccc23)CC1,,,,,,21,,
O=C(Nc1ccccc1)NC1CCN(CC(O)C2COc3ccccc3O2)CC1 (stereo in doubt; 31) [listing 1 of 2 here],Not significant,,Not significant,,,,,
O=C(NC(=O)c1ccccc1)NC1CCN(CCc2ccccc2)CC1,Not significant,180,Not significant,Not significant,,,,
COc1ccc(NC(=O)NC2CCN(CC(O)C3COc4ccccc4O3)CC2)cc1 (centres undefined),Not significant,190,Not significant,,17,,,
O=C(Nc1ccc(Cl)c(Cl)c1)NC1CCN(CCc2c[nH]c3ccccc23)CC1,,,,,,15,,
N=C(NC(=O)c1ccccc1)NC1CCN(CCCC(=O)c2ccccc2)CC1,Not significant,188,Not significant,Not significant,,,,
COc1ccccc1OCC(O)CN1CCC(NC(=O)NC(=O)c2ccccc2)CC1 (centres undefined),Not significant,189,Not significant,,17,,,
Cc1cccc(C)c1NC(=O)NC1CCN(CCCC(=O)c2ccccc2)CC1,,,,,,<10,,
O=C(NC(=O)c1ccccc1)NC1CCN(CC(=O)c2ccccc2)CC1,Not significant,166,Not significant,,-23,,,
O=C(Nc1ccccc1)NC1CCN(CCc2c[nH]c3ccccc23)CC1,,,,,,29,,

Structure (SMILES),Fall (Rattus norvegicus [1]),SP (Rattus norvegicus [2]) [mmHg],Fall (Rattus norvegicus [3]),Fall (Rattus norvegicus [4]),Fall (Rattus norvegicus [5]) [%],Activity (Rattus norvegicus [6]),Fall (Rattus norvegicus [7]) [%],SP (Rattus norvegicus [2]; 50 mg/kg) [mmHg]
COc1ccc(C(=O)NC(=O)NC2CCN(CC(O)C3COc4ccccc4O3)CC2)cc1 (centres undefined),Not significant,165,Not significant,Not significant,,,,
O=C(NC(=O)c1ccccc1)NC1CCN(CC(O)COc2cccc3ccccc23)CC1 (centres undefined),Not significant,185,Not significant,Not significant,,,,
COc1ccc(NC(=O)NC2CCN(CCCC(=O)c3ccccc3)CC2)cc1,,,,,,<10,,
CCN(C(=O)Nc1ccccc1)C1CCN(CCc2c[nH]c3ccccc23)CC1,Not significant,170,Not significant,Not significant,,,,
COc1ccc(NC(=O)NC2CCN(CCc3c[nH]c4ccccc34)CC2)cc1,,,,,,27,,
Cc1cccc(NC(=O)NC2CCN(CCCC(=O)c3ccccc3)CC2)c1,,,,,,21,,
O=C(NC(=O)c1ccccc1)NC1CCN(CC(O)C2COc3ccccc3O2)CC1 (stereo in doubt; 29) [listing 2 of 2 here],,,,,,,,178
O=C(NC(=O)c1ccccc1)NC1CCN(CC(=O)c2c[nH]c3ccccc23)CC1,Not significant,178,Not significant,Not significant,,,,
O=C(Nc1ccccc1)NC1CCN(CC(O)C2COc3ccccc3O2)CC1 (stereo in doubt; 30) [listing 2 of 2 here],,,,,,,,182
O=C(NC1CCCCC1)NC1CCN(CC(O)C2COc3ccccc3O2)CC1 (centres undefined),Not significant,172,Not significant,,26,,,
Cc1cccc(NC(=O)NC2CCN(CCc3c[nH]c4ccccc34)CC2)c1,,,,,,14,,
N/C(S)=N/C1CCN(CCc2c[nH]c3ccccc23)CC1,Not significant,189,Not significant,,20,,,
O=C(NC(=O)c1ccc(F)cc1)NC1CCN(CC(O)C2COc3ccccc3O2)CC1 (centres undefined),Not significant,183,Not significant,,17,,,
COc1ccccc1OCC(O)CN1CCC(NC(=O)NC(=O)c2ccc(F)cc2)CC1 (centres undefined),Not significant,196,Not significant,Not significant,,,,
CC(=O)Nc1ccc(OCC(O)CN2CCC(NC(=O)NC(=O)c3ccccc3)CC2)cc1 (centres undefined),Not significant,179,Not significant,Not significant,,,,
OC(CN1CCC(/N=C(\S)Nc2ccccc2)CC1)C1COc2ccccc2O1 (centres undefined),Not significant,182,Not significant,,26,,,
CN(C(=O)NC(=O)c1ccccc1)C1CCN(CCc2c[nH]c3ccccc23)CC1,Not significant,186,Not significant,,40,,,
O=C(NC(=O)c1ccccc1)NC1CCN(CC(O)C2COc3ccccc3O2)CC1 (stereo in doubt; 28) [listing 1 of 2 here],,,,,,,,174
CN(/C(S)=N/c1ccccc1)C1CCN(CCc2c[nH]c3ccccc23)CC1,Not significant,172,Not significant,Not significant,,,,
O=C(NC(=O)c1ccccc1)NC1CCN(CC(O)C2COc3ccccc3O2)CC1 (stereo in doubt; 28) [listing 2 of 2 here],Not significant,,Not significant,Not significant,,,,
O=C(NC(=O)c1cccs1)NC1CCN(CCCC(=O)c2c[nH]c3ccccc23)CC1,Not significant,181,Not significant,Not significant,,,,
O=C(NC(=O)c1ccccc1)NC1CCN(CC(=O)C2COc3ccccc3O2)CC1 (centres undefined),Not significant,181,Not significant,Not significant,,,,
O=C(Nc1ccccc1)NC1CCN(CC(O)C2COc3ccccc3O2)CC1 (stereo in doubt; 31) [listing 2 of 2 here],,,,,35,,,171
NC(=O)NC1CCN(CCc2c[nH]c3ccccc23)CC1,,,,,,28,,
O=C(NC(=O)c1ccccc1)NC1CCN(CC(O)c2ccccc2)CC1 (centres undefined),Not significant,182,Not significant,,21,,,
O=C(Nc1ccccc1)NC1CCN(CC(O)COc2cccc3ccccc23)CC1 (centres undefined),Not significant,170,Not significant,Not significant,,,,
